Source: ChEMBL document CHEMBL1152799, “Mixed kappa/mu opioid receptor agonists: the 6 beta-naltrexamines” (J Med Chem, 2009)
Active and inactive are the calls of the source. No cut-off for these calls is given here.

Legend:
Mu-type opioid receptor [1] = biological target: T1, Mu-type opioid receptor (Rattus norvegicus, UniProt P33535); test: Displacement of [3H]diprenorphine from rat mu opioid receptor expressed in rat C6 cell membrane by liquid scintillation and luminescence counter
[2] = biological target: T2, Kappa-type opioid receptor (Homo sapiens, UniProt P41145); test: Displacement of [3H]diprenorphine from human kappa opioid receptor expressed in CHO cell membrane by liquid scintillation and luminescence counter
Mu-type opioid receptor [3] = biological target: T1, Mu-type opioid receptor; test: Agonist activity at rat mu opioid receptor expressed in rat C6 cell membrane assessed as stimulation of [35S]GTPgammaS binding; assay type: functional, cell membranes
Method in brief: (§1)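 Membranes from CHOκ (human KOR, grown in DMEM-F12) or C6μ (rat MOR, DMEM) cells, 20 μg, incubated 60 min at 25 °C in 20 mM Tris-HCl pH 7.4, 5 mM MgCl2, 100 mM NaCl, 2.2 mM fresh DTT, 30 μM GDP, 0.1 nM [35S]GTPγS with compound; filtered on GF/C, scintillation counting; efficacy versus U69593 (KOR) or DAMGO (MOR); mean ± SEM of three experiments.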

[4] = biological target: Mu-type opioid receptor (Rattus norvegicus) (UniProt P33535); test: Agonist activity at rat mu opioid receptor expressed in rat C6 cell membrane assessed as stimulation of [35S]GTPgammaS binding relative to DAMGO; assay type: functional, cell membranes; method in brief: as §1
[5] = biological target: T2, Kappa-type opioid receptor; test: Agonist activity at human kappa opioid receptor expressed in CHO cell membrane assessed as stimulation of [35S]GTPgammaS binding; assay type: functional, cell membranes; method in brief: as §1
[6] = biological target: T2, Kappa-type opioid receptor; test: Agonist activity at human kappa opioid receptor expressed in CHO cell membrane assessed as stimulation of [35S]GTPgammaS binding relative to U69593; assay type: functional, cell membranes; method in brief: as §1
[7] = biological target: Mu-type opioid receptor (Rattus norvegicus) (UniProt P33535); test: Antagonist activity at rat mu opioid receptor expressed in rat C6 cell membrane assessed as DAMGO-stimulated of [35S]GTPgammaS binding; assay type: functional, cell membranes
Method in brief: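 C6 glioma membranes with stably expressed rat MOR; antagonism of DAMGO-stimulated [35S]GTPγS binding reported as Ke; incubation 60 min, 25 °C, in Tris-HCl pH 7.4 with MgCl2, NaCl, DTT, 30 μM GDP, 0.1 nM [35S]GTPγS; filtration and scintillation read-out.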

Sequence of Mu-type opioid receptor (Rattus norvegicus) (P33535 whole entry): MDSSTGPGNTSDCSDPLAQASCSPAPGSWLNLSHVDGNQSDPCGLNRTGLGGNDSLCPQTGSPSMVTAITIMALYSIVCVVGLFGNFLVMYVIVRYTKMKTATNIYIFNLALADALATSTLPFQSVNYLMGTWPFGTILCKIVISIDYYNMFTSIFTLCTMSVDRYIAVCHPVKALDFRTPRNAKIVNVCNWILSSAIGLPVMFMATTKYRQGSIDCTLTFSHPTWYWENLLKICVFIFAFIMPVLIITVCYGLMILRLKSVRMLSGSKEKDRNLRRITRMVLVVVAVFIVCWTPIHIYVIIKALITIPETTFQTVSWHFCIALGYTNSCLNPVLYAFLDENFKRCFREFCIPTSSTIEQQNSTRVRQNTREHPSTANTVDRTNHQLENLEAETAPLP
T1 sequence (P33535 whole entry): as above
T2 sequence (P41145 whole entry): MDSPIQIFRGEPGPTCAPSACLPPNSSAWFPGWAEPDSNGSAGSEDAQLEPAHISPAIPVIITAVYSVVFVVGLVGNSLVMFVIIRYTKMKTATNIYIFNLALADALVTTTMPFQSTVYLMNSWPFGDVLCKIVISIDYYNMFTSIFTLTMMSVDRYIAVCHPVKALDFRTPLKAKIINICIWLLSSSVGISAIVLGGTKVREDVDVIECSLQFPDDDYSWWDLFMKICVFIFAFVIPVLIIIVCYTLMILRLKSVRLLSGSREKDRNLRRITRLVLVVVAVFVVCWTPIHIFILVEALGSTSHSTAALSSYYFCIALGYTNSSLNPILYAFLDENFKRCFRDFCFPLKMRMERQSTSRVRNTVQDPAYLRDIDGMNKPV

SMILES | Ki (Mu-type opioid receptor [1]) | Ki [2] | EC50 (Mu-type opioid receptor [3]) | Activity [4] | EC50 [5] | Activity [6] | Ke [7]
O=C(/C=C/c1ccccc1Cl)N[C@@H]1CC[C@@]2(O)[C@H]3Cc4ccc(O)c5c4[C@@]2(CCN3CC2CC2)[C@H]1O5 | 79 pM | 270 pM | 12000 pM | 17% | 400 pM | 97% | –
O=C(/C=C/c1ccccc1)N[C@@H]1CC[C@@]2(OC(=O)c3ccccc3)[C@H]3Cc4ccc(O)c5c4[C@@]2(CCN3CC2CC2)[C@H]1O5 | 420 pM | 1100 pM | – | inactive | 9800 pM | 26% | 0.41 nM
C=CCO[C@@]12CC[C@@H](NC(=O)/C=C/c3ccccc3)[C@@H]3Oc4c(O)ccc5c4[C@@]31CCN(CC1CC1)[C@@H]2C5 | 250 pM | 120 pM | 600 pM | 39% | 79 pM | 120% | –
O=C(/C=C/c1cccc([N+](=O)[O-])c1)N[C@@H]1CC[C@@]2(O)[C@H]3Cc4ccc(O)c5c4[C@@]2(CCN3CC2CC2)[C@H]1O5 | 110 pM | 360 pM | 180 pM | 20% | 120 pM | 100% | –
O=C(/C=C/c1ccccc1)N[C@@H]1CC[C@@]2(OCc3ccccc3)[C@H]3Cc4ccc(O)c5c4[C@@]2(CCN3CC2CC2)[C@H]1O5 | 160 pM | 860 pM | 2000 pM | 19% | 780 pM | 97% | –
COc1ccccc1/C=C/C(=O)N[C@@H]1CC[C@@]2(O)[C@H]3Cc4ccc(O)c5c4[C@@]2(CCN3CC2CC2)[C@H]1O5 | – | – | – | 21% | – | 105% | –
CC(=O)O[C@@]12CC[C@@H](NC(=O)/C=C/c3ccccc3)[C@@H]3Oc4c(O)ccc5c4[C@@]31CCN(CC1CC1)[C@@H]2C5 | 210 pM | 590 pM | 1000 pM | 19% | 2400 pM | 97% | –
O=C(/C=C/c1ccccc1)N[C@@H]1CC[C@@]2(OC(=O)Cc3ccccc3)[C@H]3Cc4ccc(O)c5c4[C@@]2(CCN3CC2CC2)[C@H]1O5 | 280 pM | 260 pM | 1300 pM | 41% | 490 pM | 76% | –
O=C(/C=C/c1ccccc1)N[C@@H]1CC[C@@]2(O)[C@H]3Cc4ccc(O)c5c4[C@@]2(CCN3CC2CC2)[C@H]1O5 | 170 pM | 43 pM | 1800 pM | 21% | 120 pM | 100% | –
O=C(/C=C/c1ccccc1[N+](=O)[O-])N[C@@H]1CC[C@@]2(O)[C@H]3Cc4ccc(O)c5c4[C@@]2(CCN3CC2CC2)[C@H]1O5 | 350 pM | 300 pM | 690 pM | 6.7% | 1900 pM | 81% | –
